Bioassay records from PubChem BioAssay.
PHOSPHO1 block – blocks human PHOSPHO1 phosphatase activity. 1.1% of 290,000 active. Q8TCT1. inhibition, % at 13.3 µM. recombinant PHOSPHO1, absorbance phosphatase assay; in the data active = inhibition above about 60%
Target sequence (Q8TCT1 whole entry, looked up): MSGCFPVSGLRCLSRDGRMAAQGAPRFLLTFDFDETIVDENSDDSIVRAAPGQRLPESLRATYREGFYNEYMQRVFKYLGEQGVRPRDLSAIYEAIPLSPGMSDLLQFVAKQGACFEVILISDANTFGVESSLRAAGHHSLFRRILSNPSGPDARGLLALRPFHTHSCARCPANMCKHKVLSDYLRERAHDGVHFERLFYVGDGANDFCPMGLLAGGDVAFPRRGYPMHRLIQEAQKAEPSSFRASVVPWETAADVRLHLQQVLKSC
MrgX1 ag – human MrgX1 receptor agonism, primary screen; Q96LB2; MrgX1-HEK293 cells, Fluo-4 calcium fluorescence, agonist mode; active compounds read high; B-score at 10 µM; 0.44% of 310,000 active; AID 588627;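 active = calcium response B-score plate-corrected fluorescence ratio at least 3 library SD, with starting fluorescence B-score inside 5 SD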
Target sequence (Q96LB2 whole entry, looked up): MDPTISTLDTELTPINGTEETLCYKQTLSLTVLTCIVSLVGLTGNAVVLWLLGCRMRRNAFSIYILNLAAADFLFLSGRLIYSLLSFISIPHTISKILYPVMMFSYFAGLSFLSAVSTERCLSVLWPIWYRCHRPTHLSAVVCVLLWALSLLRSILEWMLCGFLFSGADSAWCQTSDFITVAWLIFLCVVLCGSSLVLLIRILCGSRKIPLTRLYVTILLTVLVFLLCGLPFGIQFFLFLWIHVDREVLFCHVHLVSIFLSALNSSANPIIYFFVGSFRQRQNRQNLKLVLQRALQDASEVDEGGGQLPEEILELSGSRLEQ
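Material: HEK293 cells stably expressing human MrgX1 receptor | Quantity: 15,000 cells per well | Times: Cells plated overnight, dye loaded 0.5 h 37 °C, 0.5 h room temperature | Measured by: Kinetic Fluo-4 NW fluorescence of intracellular calcium | Control set: Positive and negative controls per plate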
RGS4 act – RGS4 potentiation or activation; HEK293 M3R/inducible RGS4, carbachol calcium flux Fluo4; active compounds read low; B-score at 10 µM; 0.92% of 310,000 active;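 active = B-score of the integrated calcium signal more than 4 SD below the library mean, with starting fluorescence not abnormally high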;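 note: negative B-score means reduced calcium response which marks RGS4 activation or potentiation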
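Test system: HEK293 cells with stable M3R and inducible RGS4; also added: carbachol at ECmax as muscarinic agonist stimulus; schedule: dye loading 30 min 37 °C, buffer rest 30 min RT; technique: kinetic calcium fluorescence imaging with Fluo4-AM dye, 2 µM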
RGS4 inh – human RGS4 inhibition; 0.45% of 310,000 active; B-score at 10 µM; HEK293 M3R/RGS4 inducible, Fluo-4 calcium flux; active compounds read high; triggered by carbachol at its EC20; P49798;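 active = B-score, a plate-corrected calcium signal, over three deviations above library mean, with baseline fluorescence within five deviations of library mean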;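 note: RGS4 expression induced by doxycycline in cells with stable M3 receptor; B-score is computed from the integrated fluorescence ratio over baseline after carbachol; higher B-score means a larger calcium signal and so more RGS4 inhibition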
MrgX1 allo act – human MrgX1 positive allosteric modulation, primary screen; B-score at 10 µM; MrgX1-HEK293, Fluo-4 calcium flux, FDSS; active compounds read high; 0.63% of 310,000 active;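 active = plate-corrected calcium response at least 3 library SD above typical, normal starting fluorescence, not activating the receptor alone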;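 note: compound read alongside a low EC10 to EC30 dose of BAM8-22 agonist; peak minus trough fluorescence over baseline measured at the second addition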
MrgX1 antagonist – human MrgX1 receptor antagonism, primary screen; Q96LB2; MRGX1-HEK293 calcium flux, Fluo-4, BAM8-22 antagonism; active compounds read low; B-score at 10 µM; 1.3% of 310,000 active; AID 588676;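 active = calcium-response B-score plate-corrected more than 3 library SD below zero, starting fluorescence within 5 deviations, no agonist response on first addition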;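 note: peak minus trough fluorescence over baseline after final BAM8-22 challenge near maximal dose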
RGS4 activ val – confirmation of RGS4 activators; shares compounds with RGS4 act; HEK293 M3R/RGS4 inducible, carbachol calcium flux Fluo4; inhibition, % at 10 µM; 89% of 1,100 active; AID 602282;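 active = inhibition above 3 SD of the buffer control wells, cut at about 41% in these data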;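 note: signal is the integrated peak-minus-minimum Fluo4 fluorescence over baseline ratio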
RGS4 act ctr – RGS4 activator counter-screen hit in non-induced cells; shares compounds with RGS4 act; HEK293 M3R non-induced RGS4, Fluo4 calcium flux; after carbachol challenge at its EC90; inhibition, % at 10 µM; 82% of 1,100 active; AID 602283;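 active = inhibition exceeding 3 SD of buffer-only control wells, cut at about 26% in these data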;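 note: percent drop in integrated peak-minus-baseline over baseline Fluo4 ratio after carbachol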
* = called active by the depositor; i = inactive; . = not tested or not shown. Most compounds without a hit are left out; they make up all but 4.5% or so of the library.

SMILES | PHOSPHO1 block | MrgX1 ag | RGS4 act | RGS4 inh | MrgX1 allo act | MrgX1 antagonist | RGS4 activ val | RGS4 act ctr
CCCOc1ccc(Cc2c(O)nc(SC)[nH]c2=O)cc1 | 49.6 | i | i | i | i | i | . | .
COc1ccc(CCn2c(=N)c(C(=O)NC3CCCC3)cc3c(=O)n4cccc(C)c4nc32)cc1 | 23.5 | i | i | i | i | i | . | .
Cc1cc2c(s1)Nc1ccccc1N=C2N1CCN(C)CC1 | -8.2 | i | -9.54* | i | i | i | 91.0* | 84.8*
C=C(C)COc1ccc(-c2[nH]ncc2Oc2ccccc2OCC)c(O)c1 | 6.8 | i | -7.74* | i | i | i | 91.0* | 91.8*
CN(C)c1ccc(-c2c(-c3ccc4c(c3)OCO4)noc2-c2ccsc2)cn1 | 20.9 | i | i | i | i | i | . | .
COc1cc(C(=O)COC(=O)C2CCN(c3ccc(C(F)(F)F)cn3)CC2)ccc1OC(F)F | . | i | -8.67* | i | i | i | 75.5* | 83.8*
O=C(c1ccc2c(c1)OCO2)C1CCCN(Cc2c(F)ccc(F)c2F)C1 (stereo not drawn) | 29.0 | i | -7.86* | i | i | i | 92.5* | 57.8*
CCc1noc(C)c1C(=O)NC1CC(C)(C)Cc2c1cnn2-c1ccccc1 (stereo not drawn) | 32.2 | i | i | i | i | i | . | .
C(#CCN1CCCC1)CC(c1ccccc1)c1ccccc1 | 38.7 | i | -13.3* | i | i | i | 92.5* | 93.3*
Cn1c(SCCOc2ccccc2F)nc2ccccc2c1=O | 24.4 | i | -7.81* | i | i | i | 92.0* | 80.8*
CC1CC(=O)C2=C(C1)Nc1ncnn1C2c1ccccc1 (stereo not drawn) | -2.7 | i | i | i | i | i | . | .
CC1CCN(C(=O)CSc2nncn2C)CC1 | 28.5 | i | i | i | i | i | . | .
Cc1cc(S(=O)(=O)NCCC2=CCCCC2)ccc1Br | . | i | -9.55* | i | i | i | 92.0* | 83.3*
COCCNC(=S)N=Nc1c(O)[nH]c2ccc([N+](=O)[O-])cc12 | 33.4 | i | i | i | i | i | . | .
Cc1ccc(S(=O)(=O)NCCC2=CCCCC2)cc1C(N)=O | -6.7 | i | i | i | i | i | . | .
NC(=O)Cn1nc([N+](=O)[O-])nc1Oc1ccccc1F | 24.5 | i | i | i | i | i | . | .
CCOc1ccc(CCNC(=O)CS(=O)Cc2nc(-c3ccc(OC)c(OC)c3)oc2C)cc1OCC (stereo not drawn) | 36.8 | i | i | i | i | i | . | .
CCCn1c2ccc(C)cc2c2nnc(SCCN3CCCCC3)nc21 | 5.3 | . | -8.94* | i | . | . | 79.0* | 83.8*
CC(NC(=O)Cc1ccc(S(=O)(=O)N2CCOCC2)s1)c1ccc(Cl)c(Cl)c1 (stereo not drawn) | . | i | i | i | i | i | . | .
c1ccc(Cc2nnc3sc(C4COc5ccccc5O4)nn23)cc1 (stereo not drawn) | -19.2 | i | i | i | i | i | . | .
CCCN(CCC)CCCOC(=O)c1ccc(Cl)cc1Cl | -18.5 | i | -8.34* | i | i | i | 70.5* | 83.8*
O=C(NCC1CCCO1)c1csc2c1CCCCC2 (stereo not drawn) | 47.3 | i | -9.13* | i | i | i | 0.0 | 0.0
c1ccc(Cn2c3ccccc3c3nnc(SCCN4CCCCC4)nc32)cc1 | 28.5 | i | -10.8* | i | i | i | 93.0* | 90.3*
CN(C)CCC#CC(O)(c1ccccc1)c1ccccc1 | 3.2 | i | -9.9* | i | i | i | 87.5* | 46.8*
O=C(COC(=O)C1CCN(c2ccc(C(F)(F)F)cn2)CC1)c1ccc(Cl)cc1 | . | i | -7.77* | i | i | i | 76.5* | 31.3*
SMILES | PHOSPHO1 block | MrgX1 ag | RGS4 act | RGS4 inh | MrgX1 allo act | MrgX1 antagonist | RGS4 activ val | RGS4 act ctr
O=c1c2cc(Cl)cc(Cl)c2nc2n1CCC2 | 6.6 | i | i | i | i | i | . | .
OCCn1c(C(F)(F)F)nc2ccccc21 | 8.0 | i | i | i | i | i | . | .
O=C(c1ccc2c(c1)OCO2)C1CCCN(Cc2ccccc2OC(F)F)C1 (stereo not drawn) | -9.1 | i | -7.7* | i | i | i | 72.5* | 29.8*
CCCc1cc(=O)oc2cc(C)cc(OC(C)C(=O)N[C@@H](Cc3c[nH]c4ccccc34)C(=O)O)c12 (stereo partly drawn) | 28.6 | i | -14.1* | i | i | i | 0.0 | 0.0
CSc1n[nH]c(NC2=CC(=O)CCC2)n1 | 3.7 | i | -7.66* | i | i | i | 0.0 | 0.0
O=C(CCc1nnc(CCc2ccccc2)o1)NC(c1cccnc1)C(F)(F)F (stereo not drawn) | 22.5 | i | i | i | i | i | . | .
CN1C(=O)/C(=C\C=C2/CCCN2C)N(C)C1=S | -22.9 | i | i | i | i | i | . | .
Cc1ccc(SCC(=O)NC(=O)Nc2ccc3c(c2)OCCO3)cc1C | 3.2 | i | i | i | i | i | . | .
COc1ccc(NC(=O)c2ccc3ccccc3n2)cc1S(=O)(=O)N1CCCCC1 | 0.6 | i | -8.62* | i | i | i | 92.0* | 49.3*
Cc1cc(NC(=O)c2ccc3c(c2)OCCO3)ccc1NC(=O)c1cc2ccccc2o1 | 43.9 | i | -8.67* | i | i | i | 77.5* | 0.0
Cc1nn(-c2ccccc2)c(C)c1NC(=O)COC(=O)c1cccc(OC(F)F)c1 | . | i | -8.37* | i | i | i | 0.0 | 0.0
COCCNC(=O)CN1C(=O)/C(=C/c2ccccc2)Oc2ccc(C(C)(C)C)cc21 | . | i | i | i | i | i | . | .
CCCCn1c(N)c(N(CC)C(=O)c2cc3c(s2)CCCCC3)c(=O)[nH]c1=O | . | i | i | i | i | i | . | .
Nc1ncc(Br)cc1S(=O)(=O)NCCC(=O)N1CCN(c2ccccn2)CC1 | -5.0 | i | -8.67* | i | i | i | 75.0* | 83.8*
C=CCn1c(SCC(=O)N2CCc3ccccc3C2)nc2sc(C)c(C)c2c1=O | 0.0 | i | -7.89* | i | i | i | 85.0* | 58.3*
Nc1ccc(C(=O)Nc2nccs2)cc1 | 15.9 | i | i | i | i | i | . | .
